The values below come from ChEMBL document CHEMBL1121586, “Synthesis, biological activity, and structure--activity/toxicity relationships of a series of terphenyl analogues of hemicholinium-3 and acetyl-seco-hemicholinium-3. 3” (J Med Chem, 1980).

Data set [1] in a line: Ratio of terphenyl LD50 doses to biphenyl HC-3 in charles river CD-1 strain adult male albino mice. It is filed as ADME, organism-based. As to conditions: CD-1, mouse, in vivo.
Data set [2] has as its system Mus musculus. Description: Tested for percentage mortality in charles river CD-1 strain adult male albino mice after introducing antagonist neostigmine at intraperitoneal dosage of 0.2 mg/kg, 1 min prior to compound. In kind it is functional. On the set-up: concentration or dose not given beside the values. As to conditions: ip.
A short description of data set [3]: Tested for terphenyl analogue in charles river CD-1 strain adult male albino mice after intraperitoneal administration. It is filed as ADME, organism-based. As to conditions: CD-1, mouse, in vivo, ip. The essentials: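 Adult male albino Charles River CD-1 mice (20-30 g) were dosed ip with a suspension in 0.8% (w/v) sodium carboxymethylcellulose in 0.9% NaCl. The LD50 was estimated by Finney's staircase sampling method, which allows for variation in LD50 with time of day, and is reported with 95% confidence limits.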

Data set [4] can be described thus: Tested for biphenyl analogue in charles river CD-1 strain adult male albino mice after intraperitoneal administration. As to conditions: CD-1, mouse, in vivo, ip. It is filed as ADME, organism-based.
The nature of data set [5]: Ratio of terphenyl LD50 doses to biphenyl analogues in charles river CD-1 strain adult male albino mice. It is filed as ADME, organism-based. To be noted: CD-1, mouse, in vivo.
For data set [6], the system named is Mus musculus. The data set can be described thus: Tested for percentage mortality in charles river CD-1 strain adult male albino mice after introducing antagonist choline at intraperitoneal dosage of 20 mg/kg, 1 min prior to compound. It is filed as functional. On the set-up: concentration or dose not given beside the values. To be noted: ip.
Data set [7] has as its system Mus musculus. Description: Tested for percentage mortality in charles river CD-1 strain adult male albino mice after introducing antagonist choline at intraperitoneal dosage of 20 mg/kg, 1 min prior to compound; b represents Least toxic. In kind it is functional, organism-based. More on the design: dose 20 mg/kg.
The test system of data set [8] is Mus musculus. The data set can be described thus: Tested for percentage mortality in charles river CD-1 strain adult male albino mice after introducing antagonist neostigmine at intraperitoneal dosage of 0.2 mg/kg, 1 min prior to compound; b represents Least toxic. It is filed as functional, organism-based. More on the design: dose 0.2 mg/kg.
Data set [9] deals with Mus musculus. Description: Tested for terphenyl analogue in charles river CD-1 strain adult male albino mice after intraperitoneal administration; b represents Least toxic. It is filed as ADME, organism-based. As to conditions: in vivo, ip.

As for `C[N+]1(C)CCOC(O)(c2ccc(-c3ccc(-c4ccc(C5(O)C[N+](C)(C)CCO5)cc4)cc3)cc2)C1.[Br-].[Br-]` (stereo not drawn), the selectivity ratio in data set [1] and in data set [5] was 0.82 each time. For the same compound, the mortality (as a rule, the percentage killed) stood at 80% in the data set with Mus musculus [2] and 70% with Mus musculus [6]. In addition, the median lethal dose (LD50) (usually the dose at which mortality reaches 50%) in [3] is 0.107 mg/kg; in data set [4] it was 0.13 mg/kg.
Consider `CC(=O)CCC[N+](C)(C)CC(=O)c1ccc(-c2ccc(-c3ccc(C(=O)C[N+](C)(C)CCCC(C)=O)cc3)cc2)cc1.[Br-].[Br-]`, for which the selectivity ratio was 32.8 in data set [1] and 1.38 in [5]. Also, the LD50 came to 4.27 mg/kg in data set [3] and 3.1 mg/kg in [4].
Take `CCCCC[N+](C)(C)CC(=O)c1ccc(-c2ccc(-c3ccc(C(=O)C[N+](C)(C)CCCCC)cc3)cc2)cc1.[Br-].[Br-]`: the selectivity ratio came out at 32.8 in data set [1] and 1.38 in data set [5]. Moreover, the mortality was determined as 100% in the data set with Mus musculus [2] and 80% in the data set with Mus musculus [6]. Further, the LD50 in [3] was 5.32 mg/kg; in data set [4], 5.6 mg/kg.
Consider `CCOCC[N+](C)(C)CC(=O)c1ccc(-c2ccc(-c3ccc(C(=O)C[N+](C)(C)CCOCC)cc3)cc2)cc1.[Br-].[Br-]`, for which the selectivity ratio in [1] came to 127; in data set [5] it was 9.02. For the same compound, the mortality in the data set with Mus musculus [2] and in the data set with Mus musculus [6] was 90% in each case. Further, the LD50 in data set [3] came out at 16.6 mg/kg; in data set [4] it was 1.84 mg/kg.
Turning to `C[N+](C)(CCS)CC(=O)c1ccc(-c2ccc(-c3ccc(C(=O)C[N+](C)(C)CCS)cc3)cc2)cc1.[Br-].[Br-]`, the Mortality entry in the data set with Mus musculus [7] and with Mus musculus [8] was “Toxic” each time. Further, the LD50 in [4] worked out at 29.4 mg/kg. Moreover, in the data set with Mus musculus [9], the LD95 result is on record as “Toxic”.
Regarding `CC(=O)OCC[N+](C)(C)CC(=O)c1ccc(-c2ccc(-c3ccc(C(=O)C[N+](C)(C)CCOC(C)=O)cc3)cc2)cc1.[Br-].[Br-]`, the selectivity ratio in [1] is 2.56; in data set [5] it was 2.66. Further, the mortality with Mus musculus [2] came to 20%; in the data set with Mus musculus [6], 30%. Also, the LD50 in data set [3] worked out at 0.333 mg/kg; in data set [4] it was 0.125 mg/kg.
In the case of `CC(=O)SCC[N+](C)(C)CC(=O)c1ccc(-c2ccc(-c3ccc(C(=O)C[N+](C)(C)CCSC(C)=O)cc3)cc2)cc1.[Br-].[Br-]`, the selectivity ratio in [1] was determined as 23.5; in [5], 22.9. Besides, the values for the mortality with Mus musculus [2] and in the data set on Mus musculus [6] were 80% and 60%, respectively. Further, the values for the LD50 in data set [3] and in [4] were 3.05 mg/kg and 0.133 mg/kg, respectively.
